EPA's CvTdb concentration-time database

Tests used:
Rat [1] = experiment: concentration in brain after dosing; conditions: 6 h; dosed: alpha-Thujone; 25 mg/kg; oral; Male; Harlan Sprague Dawley
Rat [2] = experiment: concentration in plasma after dosing; conditions: 3 h; dosed: alpha-Thujone; 50 mg/kg; oral; Female; Harlan Sprague Dawley
Rat [3] = experiment: concentration in plasma after dosing; conditions: 2 min; dosed: alpha-Thujone; 25 mg/kg; oral; Male; Harlan Sprague Dawley
Rat [4] = experiment: concentration in brain after dosing
Rat [5] = experiment: concentration in brain after dosing; conditions: 3 h; dosed: alpha-Thujone; 25 mg/kg; oral; Female; Harlan Sprague Dawley
Rat [6] = experiment: concentration in brain after dosing; conditions: 2 min; dosed: alpha-Thujone; 50 mg/kg; oral; Female; Harlan Sprague Dawley
Rat [7] = experiment: concentration in plasma after dosing; conditions: 3 h; dosed: alpha-Thujone; 25 mg/kg; oral; Female; Harlan Sprague Dawley
Rat [8] = experiment: concentration in plasma after dosing; conditions: dosed: Methyleugenol, 37 mg/kg, oral, Female, F344/N
Rat [9] = experiment: concentration in plasma after dosing; conditions: dosed: Methyleugenol, 37 mg/kg, iv, Male, F344
Rat [10] = experiment: concentration in plasma after dosing; conditions: 9 h; dosed: Primidone; 80 mg/kg; oral; Female; F344
Rat [11] = experiment: concentration in plasma after dosing; conditions: 0.5 h; dosed: Primidone; 130 mg/kg; oral; Female; F344
Rat [12] = experiment: concentration in plasma after dosing; conditions: 6 h; dosed: Primidone; 130 mg/kg; oral; Female; F344
Mouse [13] = experiment: concentration in plasma after dosing; conditions: B6C3F1
Mouse [14] = experiment: concentration in plasma after dosing; conditions: 0.25 h; dosed: 2-Hydroxy-4-methoxybenzophenone; 500 mg/kg; oral; Male; B6C3F1
Rat [15] = experiment: concentration in plasma after dosing; conditions: dosed: 2-Hydroxy-4-methoxybenzophenone, 250 mg/kg, oral, Male, F344
Rat [16] = experiment: concentration in plasma after dosing; conditions: 0.25 h; dosed: 2-Hydroxy-4-methoxybenzophenone; 500 mg/kg; oral; Male; F344
Hamster = experiment: concentration in plasma after dosing; conditions: dosed: 2,4-Dichlorophenoxyacetic acid, 8.0 mg/kg, iv, Male, Syrian Golden
Procedure, shortened: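 Data points giving concentration or amount against time came from published in vivo toxicokinetic studies and from two structured collections. PubMed searching, classifier screening and manual review located the studies. Most points were digitised from plot screenshots using WebPlotDigitizer, the rest were copied from tables, and all keep their reported units.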

Mouse [17] = experiment: concentration in plasma after dosing; conditions: dosed: 2,4-Dichlorophenoxyacetic acid, 5.2 mg/kg, oral, Male, B6C3F1
Rat [18] = experiment: concentration in plasma after dosing; conditions: dosed: Perfluorohexane-1-sulphonic acid – potassium salt, 4 mg/kg, oral, Male, F344
Rat [19] = experiment: concentration in brain after dosing; conditions: 3 h; dosed: Perfluorohexane-1-sulphonic acid – potassium salt; 16 mg/kg; oral; Female; Harlan Sprague Dawley
Rat [20] = experiment: concentration in kidney after dosing; conditions: 528 h; dosed: Perfluorohexane-1-sulphonic acid – potassium salt; 16 mg/kg; oral; Female; F344
Rat [21] = experiment: concentration in kidney after dosing; conditions: 12 h; dosed: Perfluorohexane-1-sulphonic acid – potassium salt; 16 mg/kg; oral; Female; Harlan Sprague Dawley
Rat [22] = experiment: concentration in brain after dosing; conditions: 3 h; dosed: Perfluorohexane-1-sulphonic acid – potassium salt; 16 mg/kg; oral; Female; Harlan Sprague Dawley; remark: listed apart in the source

CC(C)[C@]12CC(=O)[C@H](C)[C@H]1C2 [alpha-Thujone]
Conditions | concentration in brain [ng/g] | concentration in plasma [ng/mL]
Rat [1] | 117 | –
Rat [2] | – | 201
Rat [3] | – | 18
Rat [5] | 919 | –
Rat [6] | 87.7 | –
Rat [7] | – | 176

concentration in brain [ng/g], Rat [4], dosed: alpha-Thujone, oral
Conditions | 0.5 h | 1.5 h | 2 min | 3 h | 5 min | 6 h | 10 min | 12 h
25 mg/kg, Female, Harlan Sprague Dawley | 801 | – | 77.8 | 390 | – | 270 | – | 12.7
25 mg/kg, Male, Harlan Sprague Dawley | 689 | 299 | 21 | 122 | 414 | 77.1 | 689 | –
50 mg/kg, Female, F344 | – | – | – | – | 2010 | 437 | 4550 | –
50 mg/kg, Female, Harlan Sprague Dawley | 1350 | 966 | 44.8 | 517 | 508 | 648 | 1030 | 48.5
50 mg/kg, Male, F344 | – | 952 | – | – | – | – | 6400 | –
50 mg/kg, Male, Harlan Sprague Dawley | 2470 | 677 | 40.6 | 1130 | – | 518 | 6510 | 31.7

concentration in brain [ng/g], Rat [4], dosed: 76231-76-0, 3.0 mg/kg, iv, F344
Conditions | 2 h | 2.5 h | 3 h | 4 h
Female | 16.8 | 11.6 | 11.6 | –
Male | – | – | – | 26.3

C=CCc1ccc(OC)c(OC)c1 [Methyleugenol]
concentration in plasma [ng/mL]
Conditions | 2 min | 5 h | 5 min | 6 h
Rat [8] | – | 16.9 | 211 | –
Rat [9] | 59100 | – | – | 114

CCC1(c2ccccc2)C(=O)NCNC1=O [Primidone]
Conditions | concentration in plasma [ng/mL]
Rat [10] | 21600
Rat [11] | 35300
Rat [12] | 74300

O=C(c1ccccc1)c1ccc(O)cc1O [2,4-Dihydroxybenzophenone]
concentration in plasma [ng/mL], Mouse [13], dosed: 2-Hydroxy-4-methoxybenzophenone
Conditions | 0.25 h | 2 h | 2.5 min | 3 h | 10 min
50 mg/kg, iv, Female | 800 | 44.6 | – | 63.1 | 1700
50 mg/kg, iv, Male | 1440 | 230 | – | 70.5 | 3710
100 mg/kg, oral, Female | 721 | 61.9 | 44 | 50.2 | 383
100 mg/kg, oral, Male | 171 | 320 | 120 | 109 | 195
250 mg/kg, oral, Female | 1340 | 185 | 71.2 | 120 | 1840
250 mg/kg, oral, Male | 988 | 338 | 115 | 265 | 542
500 mg/kg, oral, Female | 3280 | 309 | – | – | 2800
500 mg/kg, oral, Male | 1510 | 282 | – | – | 1110

Conditions | concentration in plasma [ng/mL]
Mouse [14] | 1980
Rat [16] | 713

Rat [15]
Conditions | concentration in plasma [ng/mL]
3 h | 71.8
10 min | 40.9

O=C(O)COc1ccc(Cl)cc1Cl [2,4-Dichlorophenoxyacetic acid]
concentration in plasma [ng/mL], Mouse [13], dosed: 2,4-Dichlorophenoxyacetic acid, Male
Conditions | 1.0 mg/kg | 2.0 mg/kg | 5.2 mg/kg
0.25 h, iv | 6980 | – | –
0.25 h, oral | 1210 | 5300 | 16000
0.5 h, oral | 3030 | 3480 | 16800
1 h, iv | 2730 | – | –
2 h, oral | 486 | 2900 | 16000
2.5 h, iv | 951 | – | –
2.5 min, iv | 7580 | – | –
2.5 min, oral | 2070 | 3200 | –
3 h, oral | 470 | 1950 | 12800
4 h, iv | 1200 | – | –
4 h, oral | 164 | – | 6840
5 min, iv | 7190 | – | –
5 min, oral | 3130 | 5970 | 11300
6 h, iv | 235 | – | –
6 h, oral | 123 | 390 | 1250
8 h, oral | 120 | – | –
10 h, oral | – | – | 459
10 min, iv | 7290 | – | –
10 min, oral | 1360 | 5500 | –

concentration in plasma [ng/mL]
Conditions | 0.25 h | 0.5 h | 1 h | 2 h | 3 h | 4 h | 5 min | 6 h | 10 h | 10 min
Hamster | – | 10700 | 1700 | – | – | – | – | – | – | 30200
Mouse [17] | 12900 | 21100 | – | 18600 | 8140 | 8940 | 18900 | 2910 | 212 | –

O=S(=O)([O-])C(F)(F)C(F)(F)C(F)(F)C(F)(F)C(F)(F)C(F)(F)F.[K+] [Perfluorohexane-1-sulphonic acid – potassium salt]
Rat [18]
Conditions | concentration in plasma [ng/mL]
3 h | 28000
24 h | 31600
1200 h | 3240

Conditions | concentration in brain [ng/g] | concentration in kidney [ng/g]
Rat [19] | 1340 | –
Rat [20] | – | 10000
Rat [21] | – | 31200
Rat [22] | 1560 | –

concentration in brain [ng/g], Rat [4], dosed: Perfluorohexane-1-sulphonic acid – potassium salt, 16 mg/kg, oral, Female
Conditions | 3 h | 6 h | 12 h | 24 h | 48 h | 192 h | 528 h
F344 | 1890 | 1490 | 2110 | 1460 | – | 847 | 523
Harlan Sprague Dawley | 1170 | 1070 | 951 | 731 | 515 | – | –
